Experimental data reported in publication PMC6733264 (ACS chemical biology, 2019).
Square brackets hold non-standard residues; d marks the D form. Ends that are not written are not given here. PEG = not defined here

Columns and labels:
[1] = tested on: HEK293 cells transiently transfected with BRAF^G469A; assay: Immunoblot of MAPK signaling in transiently transfected HEK293 cells; type: cell-based, human; settings: for BRAF activity (phospho-MEK1/2): 0, 10, 25, 50, 75, 100 μM for 4 hr, 48 hr post-transfection
[2] = tested on: p61 BRAF^V600E in HEK293 cells; assay: Immunoblot of HEK293 cells transfected with p61-BRAF^V600E; type: cell-based, human; settings: increasing concentrations, 4 hr
How it was run: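 HEK293 cells were transiently transfected with 6X-His/FLAG-tagged p61-BRAF V600E in pcDNA4/TO. p61 is an aberrantly spliced BRAF of about 61 kDa. Cells were exposed to increasing concentrations of the TAT-tagged test peptide for 4 hr, then lysates were immunoblotted.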

[3] = tested on: HEK293 cells transiently transfected with BRAF^WT; assay: Immunoblot of MAPK signaling in transiently transfected HEK293 cells; type: cell-based, human; settings: for BRAF activity (phospho-MEK1/2): 0, 10, 25, 50, 75, 100 μM for 4 hr, 48 hr post-transfection
HCT-15 cells = assay: WST cell viability assay; type: cell-based, human; settings: concentrations up to 100 μM, 48 hr
HCT116 cells = assay: WST cell viability assay; type: cell-based, human; settings: concentrations up to 100 μM, 48 hr
[4] = biological target: full-length (FL) BRAF^G469A (Homo sapiens, UniProt P15056, G469A); assay: ELISA kinase assay of purified full-length BRAF, probing phosphorylated MEK; type: biochemical
Chain of full-length (FL) BRAF^G469A (P15056 whole entry G469A): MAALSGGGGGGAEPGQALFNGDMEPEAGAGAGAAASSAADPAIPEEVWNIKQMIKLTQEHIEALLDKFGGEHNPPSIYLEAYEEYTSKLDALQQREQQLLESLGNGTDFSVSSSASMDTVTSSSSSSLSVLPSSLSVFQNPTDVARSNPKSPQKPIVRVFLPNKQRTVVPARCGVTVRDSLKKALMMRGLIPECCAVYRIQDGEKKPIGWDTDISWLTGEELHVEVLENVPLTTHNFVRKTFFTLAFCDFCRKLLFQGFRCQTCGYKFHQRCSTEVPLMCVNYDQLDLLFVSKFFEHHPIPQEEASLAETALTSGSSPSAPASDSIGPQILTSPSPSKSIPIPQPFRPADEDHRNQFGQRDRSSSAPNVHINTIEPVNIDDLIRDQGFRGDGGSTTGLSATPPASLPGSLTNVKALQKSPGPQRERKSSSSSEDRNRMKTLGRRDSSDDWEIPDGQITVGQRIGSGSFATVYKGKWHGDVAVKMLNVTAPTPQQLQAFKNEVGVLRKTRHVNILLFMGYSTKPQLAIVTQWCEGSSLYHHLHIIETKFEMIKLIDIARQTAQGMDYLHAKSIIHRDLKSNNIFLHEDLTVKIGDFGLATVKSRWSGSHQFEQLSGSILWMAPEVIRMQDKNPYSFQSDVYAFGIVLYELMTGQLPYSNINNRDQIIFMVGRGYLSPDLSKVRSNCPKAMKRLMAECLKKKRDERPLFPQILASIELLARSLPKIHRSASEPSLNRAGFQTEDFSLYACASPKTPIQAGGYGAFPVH

full-length (FL) BRAF^WT = full-length (FL) BRAF^WT (Homo sapiens, UniProt P15056); assay: as above; type: biochemical
Chain of full-length (FL) BRAF^WT (P15056 whole entry): as the sequence (P15056 whole entry G469A) above, with A469G counted along it

Molecule: TAT-braftide (GRKKRRQRRRPQ[PEG]TRHVNILLFM; reading uncertain; also: PEG linker between TAT and braftide)
- BRAF activity (phospho-MEK1/2) [1]: significantly reduced the activity of BRAF in a dose-dependent manner
- protein levels of overexpressed BRAF and endogenous MEK1 ([1]; 0-100 μM for 4 hr): markedly decreased in a dose-dependent manner
- pMEK and pERK levels [2]: decrease in both pMEK and pERK levels
- BRAF activity (phospho-MEK1/2) ([3]; immunoblot): significantly reduced the activity of BRAF in a dose-dependent manner
- protein levels of overexpressed BRAF and endogenous MEK1 ([3]; 0-100 μM for 4 hr, immunoblot): markedly decreased in a dose-dependent manner
- paradoxical effect caused by lower doses of dabrafenib ([3]; pre-treatment with 75 μM for 2 h, then dabrafenib 1 hr): abrogated the paradoxical effect

Molecule: GRKKRRQRRRPQ [TAT peptide, reference compound]
- cell death (HCT-15 cells): no cell death was observed
- cell death (HCT116 cells): no cell death was observed
- BRAF activity (phospho-MEK1/2) [1]: no inhibition effect was observed
- BRAF activity (phospho-MEK1/2) ([3]; immunoblot): no inhibition effect was observed

Molecule: CC(C)(C)c1nc(-c2cccc(NS(=O)(=O)c3c(F)cccc3F)c2F)c(-c2ccnc(N)n2)s1 [dabrafenib, reference compound]
- concentration at which dabrafenib alone acts as an inhibitor of MAPK signaling ([3]; 0-10 μM for 1 hr, activates MAPK signaling at lower concentrations): above 10 μM

Molecule: THHVNILLFM [R/H-braftide]
- IC50 [4]: 625 to 3340 nM
- IC50 (full-length (FL) BRAF^WT): 2490 to 4980 nM
